The list is not random: actives were taken first. Their share in the collection is about 1.9%.
FAS-TE inh – FAS thioesterase (human) inhibition | P49327 | recombinant FAS-TE, OMFH fluorogenic substrate, fluorescence endpoint | inhibition, % at 15 µM | 0.67% of 360,000 active | AID 602261;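 active = compounds whose normalised, plate-corrected inhibition of enzyme fluorescence in the single-dose primary screen is 50% or more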
LMPTP block – LMPTP (human) inhibition; 0.22% of 360,000 active; P24666; inhibition, % at 20 µM; recombinant LMPTP-A, OMFP fluorogenic substrate, fluorescence intensity;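 active = compounds that cut the enzyme signal by at least half of the control window in the single-dose screen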
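Test system: LMPTP-A, protein tyrosine phosphatase of low molecular weight; Input: 0.625 nM enzyme; Incubation: 50 min dark incubation at room temperature; Signal: endpoint fluorescence intensity from OMFP dephosphorylation; Read-out basis: % inhibition versus control wells.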
Scp-1 inhibitor – Scp-1 (human) phosphatase inhibition. Q9GZU7. Recombinant Scp1, phosphopeptide, malachite green phosphate absorbance. inhibition, % at 20 µM. 0.88% of 340,000 active;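 active = inhibition above about 50% at 20 µM, limit read from the data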
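Test system: SCP-1 phosphatase catalytic domain, residues 76-261; measured by: colorimetric phosphate reagent with accelerator and stabiliser, absorbance at 630 nm; timing: enzyme reaction 45 min at room temperature, colour 5 min, stabilisation 30 min; also added: Phosphorylated 17-residue peptide substrate; compound dosing: one concentration, 20 µM, with 1.0% DMSO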
SUMO1-SIM PPI – SUMO1-SIM interaction modulation | SUMO1 binding to a labelled peptide, TR-FRET, 1 h | inhibition, % at 20 µM | 0.33% of 360,000 active | AID 602429; in the data active = inhibition above about 37%
STEP inh – inhibitors of human striatal-enriched phosphatase STEP; P54829; recombinant STEP, OMFP fluorogenic substrate, fluorescence; inhibition, % at 20 µM; 0.25% of 360,000 active;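 active = inhibition at 20 µM, scaled per plate between control wells, above about 37%, limit read from the data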
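Assay system: isolated STEP enzyme. Buffer or medium: pH 6.0 Bis-Tris with DTT and Tween 20. Also added: fluorogenic phosphatase substrate OMFP at 25 µM final. Dosing: 20 µM, 1% DMSO. Timing: 20 min reaction, room temperature, in the dark. Measured by: fluorescence intensity, excitation 480 nm, emission 540 nm. Evaluation: normalized % inhibition.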
Scp-1 conf – Scp-1 (human) inhibition, single-dose confirmed | recombinant SCP-1 catalytic domain, phosphate release, malachite green absorbance | 61% of 2,500 active | shares compounds with Scp-1 inhibitor | inhibition, % at 20 µM
MG interference – colorimetric interference in Scp-1 counter-screen; apparent inhibition (interference), % at 20 µM; AID 540313; 2,500 tested, under 10 active; Colorimetric interference counterscreen, malachite green absorbance 630 nm; shares compounds with Scp-1 inhibitor;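 also: compounds added after enzyme reaction finished so only phosphate colour detection is probed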
Scp1 DSF – binds human Scp-1, shifting its melting temperature | shares compounds with Scp-1 inhibitor | Recombinant SCP1, Sypro Orange thermal shift Tm | thermal shift relative to vanadate control, % at 40 µM | 25% of 1,500 active | AID 540329;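 active = substances whose mean melting-temperature shift, as a percentage of the reference inhibitor's shift, reaches about 5.3%, limit read from the data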
Of the large screens only hits and unclear results are named; the others gave an inactive call (follow-up assays come after a bar, where shown).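 The calls were made as follows, unless noted: active = inhibition of at least 30% at 20 µM; inactive = the rest.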

CCn1cc(C(=O)O)c(=O)c2cnc(N3CCN(C(=S)NC(=O)c4ccc(F)c(F)c4)CC3)nc21	none
O=C(Nc1ccc2c(c1)OCO2)c1cc2ncc(Br)cn2n1	Scp-1 inhibitor 57.4 | Scp-1 conf 66.4 | MG interference inactive | Scp1 DSF inactive
COc1ccc([C@@H]2CC(=O)c3c(O)cc(O[C@@H]4O[C@H](CO[C@@H]5O[C@@H](C)[C@H](O)[C@@H](O)[C@H]5O)[C@@H](O)[C@H](O)[C@H]4O)cc3O2)cc1O	Scp-1 inhibitor 62.1 | Scp-1 conf 39.4 | MG interference inactive | Scp1 DSF inactive
Cn1nnnc1SCC1=C(C(=O)O)N2C(=O)C(NC(=O)Cn3nc(C(F)F)cc3C3CC3)C2SC1 (configuration not stated)	Scp-1 inhibitor 56.1 | Scp-1 conf 61.4 | MG interference inactive | Scp1 DSF inactive
NC(=O)C[n+]1cccc2ccccc21	Scp-1 inhibitor 99 | Scp-1 conf inactive | MG interference inactive
Cc1ccc(N2CCN(C(=O)C(=O)c3cccc(Br)c3)CC2)cc1	none (no result: FAS-TE inh, Scp-1 inhibitor, STEP inh)
O=C(O)c1ccc(COc2ccccc2C=C2C(=O)c3ccccc3C2=O)cc1	Scp-1 inhibitor 68 | Scp-1 conf 69 | MG interference inactive | Scp1 DSF 8.2
C=CCNC(=O)O/N=C/c1csc([N+](=O)[O-])c1	none
N=C1/C(=C/c2ccc(-c3cccc(C(=O)O)c3)o2)C(=O)N=C2SC(CC(=O)N3CCOCC3)=NN12	Scp-1 inhibitor 79 | Scp-1 conf 58 | MG interference inactive | Scp1 DSF inactive
O=C(N/N=C/c1cc2ccccc2nc1Cl)/C(=C/c1cccs1)NC(=O)c1ccccc1	Scp-1 inhibitor 98.7 | Scp-1 conf 34.8 | MG interference inactive | Scp1 DSF inactive
COc1ccc(C(=O)Nc2ccc(NC(=O)c3cccs3)cn2)cc1	SUMO1-SIM PPI 46
Cc1cccc(C2=NN(c3ccccc3)[C@@H](C(=O)N3CCOC3=O)[C@@H]2c2ccccc2)c1	none
CCN(CC)c1c(C)nc2ccc(C(=O)N3CCN(C(=O)c4ccco4)CC3)cn12	none (no result: Scp-1 inhibitor)
CCc1noc(C)c1C(=O)Nc1cc(C(F)(F)F)ccc1-n1cncn1	Scp-1 inhibitor 65.5 | Scp-1 conf inactive | MG interference inactive
O=C1CC(C(=O)Nc2ccc(O)c(C(=O)O)c2)C(c2ccccc2)O1 (configuration not stated)	Scp-1 inhibitor 51 | Scp-1 conf 30 | MG interference inactive | Scp1 DSF inactive
CCCNS(=O)(=O)c1ccc(NC(=O)Cc2cccs2)cc1	none
COC(=O)C1=CN(c2ccc(F)cc2)C(N)=C(C#N)C1c1ccc(-c2ccccc2)cc1 (configuration not stated)	none (no result: FAS-TE inh, Scp-1 inhibitor, STEP inh)
Cn1c(SCC(=O)n2c3c(c4ccccc42)CCCC3)nnc1-c1ccccc1	none
CCCOc1ccc(-c2nnc(-c3cccs3)o2)cc1	Scp-1 inhibitor 66.6 | Scp-1 conf inactive | MG interference inactive
Oc1c(Br)cc(/C=N/n2c(-c3ccccc3)n[nH]c2=S)cc1Br	Scp-1 inhibitor 56.0 | Scp-1 conf 79.5 | MG interference inactive | Scp1 DSF 9.1
Cc1ccc(CN2C(=NC(=O)CCC(=O)O)SC3CS(=O)(=O)CC32)cc1 (configuration not stated)	none
Cn1cnc(C(=O)N2CCc3ccccc3C2)c1C(=O)N1CCc2ccccc2C1	Scp-1 inhibitor 95.3 | Scp-1 conf 83.3 | MG interference inactive | Scp1 DSF inactive
Cc1ccc(-n2nnnc2SCC(=O)NNC(=O)c2ccc([N+](=O)[O-])cc2)cc1	Scp-1 inhibitor 50.0 | Scp-1 conf 40.6 | MG interference inactive | Scp1 DSF inactive
C/C(=N\Nc1ccc(C(F)(F)F)cn1)c1ccc(S(=O)(=O)NCc2ccco2)cc1	Scp-1 inhibitor 58.5 | Scp-1 conf inactive | MG interference inactive
CCn1cc([N+](=O)[O-])c(C(=O)N2CCCCCC2)n1	none
COc1ccc2[nH]cc(CCNC(=O)Cn3cc(C)c(=O)[nH]c3=O)c2c1	none
Cc1ccc(NC(=O)C2CCN(C(=O)c3cccs3)CC2)c(C)c1	Scp-1 inhibitor 99
Cc1ccc(C(=O)O)cc1NC(=S)NC(=O)c1ccc(-c2ccc(Cl)cc2)o1	none
CC1(C(=O)NCc2ccccc2)CN(S(C)(=O)=O)CC(=O)N1C1CC1 (configuration not stated)	none (no result: FAS-TE inh, Scp-1 inhibitor, STEP inh)
Cc1nnc(SCC(=O)NC(=O)Nc2ccc3c(c2)OCCO3)n1N	none
Cc1ccc(C)c(N2CCN(C(=O)c3ccc(CSc4nc5ccncc5[nH]4)cc3)CC2)c1	Scp-1 inhibitor 56.2 | Scp-1 conf inactive | MG interference inactive
Cc1nnc2ccc(-c3ccc(NC(=O)c4ccco4)cc3)nn12	Scp-1 inhibitor 89.0, SUMO1-SIM PPI 51.8 | Scp-1 conf inactive | MG interference inactive
COCCOC(=O)N1CCCCC1c1cc(C(=O)Nc2cccc3c2CCCC3)no1 (configuration not stated)	none (no result: Scp-1 inhibitor)
COc1ccc2[nH]cc(CCNC(=O)C3CCCO3)c2c1 (configuration not stated)	none
O=C(O)c1cc(Cl)c2c(c1)[C@@H]1C=CC[C@@H]1[C@H](c1ccc(S(=O)(=O)N3CCOCC3)cc1)N2	SUMO1-SIM PPI 42
COc1ccc(C(=O)Nc2ccc(Cl)c(S(=O)(=O)Nc3ccccc3OC)c2)cc1	none
O=C(Cn1ccc(NC(=O)OCc2ccccc2)nc1=O)NCc1ccc2c(c1)OCO2	none | Scp-1 conf inactive | MG interference inactive
NC(=O)c1c(NC(=O)CSc2nnc(-c3ccco3)n2-c2ccccc2)sc2c1CCC2	Scp-1 inhibitor 76.2 | Scp-1 conf 74.8 | MG interference inactive | Scp1 DSF inactive
CCOC(=O)[C@]12CCC=C1N(Cc1ccc(Cl)cc1Cl)C(=O)[C@H](CC(=O)N1CCC(c3ccccc3)CC1)C2	none (no result: Scp-1 inhibitor, STEP inh)
O=C(CSc1ccc(-c2ccccc2)nn1)N1CCCc2ccccc21	Scp-1 inhibitor 58 | Scp-1 conf inactive | MG interference inactive
